# Compound activity as filed in PubChem BioAssay.
# Shown are actives, neighbours in structure and some others; about 9.8% of the full set was active somewhere.
# PMI activator = activators of human phosphomannose isomerase; P34949; purified human PMI, coupled resazurin fluorescence, 20 min; hits give high values; 1 = vehicle control, 0 substrate-free wells; activation factor at 20 µM; 190,000 tested, 0.005% active; AID 1214;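 active = activation factor of 2 or more at 20 µM, relative to plate controls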
# m-calpain inh = calpain II (pig) inhibition; purified calpain II, fluorogenic peptide substrate, 30 min; inhibition, % at 16 µM; 220,000 tested, 0.37% active; AID 1236;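 active = inhibition above about 50%, limit read from the data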
# PMI act satM6P = PMI (human) activation, high substrate; P34949; coupled PMI enzyme assay, resazurin fluorescence, 20 min; hits give high values; 1 = untreated enzyme, 0 = substrate-free blank; activation factor at 20 µM; 190,000 tested, 0.34% active;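 active = activation factor of 2 or more at 20 µM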
#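 assay system = human phosphomannose isomerase with PGI, G6PDH, diaphorase coupling enzymes | quantity = 15 ng/mL PMI | incubation = enzyme reaction with compound 20 min at room temperature | medium = HEPES pH 7.4 buffer with MgCl2 and Tween-20 | compound dosing = one concentration, 20 µM, in 1% DMSO | measured by = Diaphorase-driven resazurin-to-resorufin fluorescence, excitation 544, emission 590 nm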
# WT yeast gro inh = growth inhibition of WT yeast, mitochondrial fusion screen. mitochondrial fusion phenotypic screen, WT strain. inhibition, % at 10 µM. 190,000 tested, 2.1% active; in the data active = inhibition above about 58%; tested in S. cerevisiae
# Rad51 HR inh = Rad51 (human) homologous recombination inhibition. Q06609. hRad51 DNA strand exchange, fluorescence dequenching. inhibition, % at 10 µM. 200,000 tested, 0.085% active. AID 1385;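 active = inhibition above 40% at the single screening dose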;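 also: 0% = DMSO control wells and 100% = blanks with heterologous ssDNA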
# Target sequence (Q06609 whole entry, looked up): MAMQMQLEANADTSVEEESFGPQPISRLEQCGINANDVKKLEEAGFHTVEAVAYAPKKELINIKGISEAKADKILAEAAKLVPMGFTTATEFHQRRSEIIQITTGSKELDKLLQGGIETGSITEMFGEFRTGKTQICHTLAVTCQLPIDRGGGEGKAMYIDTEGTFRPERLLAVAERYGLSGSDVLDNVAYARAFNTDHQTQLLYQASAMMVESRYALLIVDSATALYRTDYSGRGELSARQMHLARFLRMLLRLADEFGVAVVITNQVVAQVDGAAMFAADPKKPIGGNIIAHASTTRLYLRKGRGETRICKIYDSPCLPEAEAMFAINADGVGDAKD
#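 material = hRad51 filaments on single-stranded DNA | timing = filaments 15 min 37 °C, then compound 30 min | signal = FRET fluorescence dequenching, excitation 485 nm, emission 520 nm | benchmarks = control wells and blank wells on each plate | evaluation = percent inhibition relative to plate controls and blanks | compound = 10 µM final, single point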
# Lmaj promast = reduces viability of Leishmania major promastigotes | resazurin fluorescence viability | 200,000 tested, 9% active | inhibition, % at 10 µM; in the data active = inhibition above about 50%;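 also: promastigotes grown with compound for 44 hours at 28 °C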
# Active calls of the source: *; x = no result given.
SMILES,PMI activator,m-calpain inh,PMI act satM6P,WT yeast gro inh,Rad51 HR inh,Lmaj promast
O=C(NCCc1c[nH]c2ccccc12)[C@@H]1C[C@H]1[C@@H](NP(=O)(c1ccccc1)c1ccccc1)c1ccccc1,0.8,-51,0.8,-7,-10,4
Cc1cc(-c2nnc(-c3cccc(Cl)c3)o2)no1,x,-17,x,x,8,x
CCOC(=O)c1c(CSc2ccc(C)cc2)n(C)c2cc(Br)c(O)c(CN(C)C)c12,0.9,-6,0.9,56,x,71*
CCCCn1c(=N)n(CC(=O)c2ccco2)c2ccccc21,1,10,1.1,13,-2,11
O=C(NC(CC(=O)N1CCN(c2ccc([N+](=O)[O-])cc2)CC1)c1ccccc1)c1ccccc1Cl (centres undefined),1,-33,0.9,-4,3,83*
COc1cc(/C=N/NC(=O)c2ccc(O)cc2)ccc1OCC(=O)N1CC(C)OC(C)C1 (centres undefined),x,-12,x,x,0,x
COc1ccc(N2CCN(C(=O)CNS(=O)(=O)c3ccc(C)cc3)CC2)cc1,1.1,-48,1.1,-4,8,2
O=S(=O)(/N=C(/Sc1ccccc1)c1ccccc1)c1ccccc1,1,-24,1.1,9,-8,-4
CC(=O)c1c(C(C)=O)c(C)n(-c2ccc(C)c(NC(=O)c3ccccc3Cl)c2)c1C,1,-12,1,-11,-3,53*
NC(=O)c1ccsc1NC(=O)CSc1nnc(Nc2ccccc2)s1,1,-56,0.9,5,-4,57*
CS(=O)(=O)c1[nH]nc(-c2ccccc2Cl)c1C#N,x,0,x,x,-11,x
O=[N+]([O-])c1c(NCCCO)cc(Sc2ccc(Cl)cc2)c2nonc12,0.5,16,0.4,-4,x,-4
Cc1cccc(C)c1NC(=O)c1ccc(-c2ccc(Cl)cc2Cl)o1,0.8,16,0.8,46,4,91*
Cc1ccccc1NC(=O)CSc1nc2n(n1)CCCCC2,1.1,-4,1.1,-8,7,-3
CCCC(C(=O)NC1CCCC1)N(C(=O)Cn1nnc(-c2ccc(C)o2)n1)c1ccccc1OC (centres undefined),1,30,1,-5,-4,77*
Cc1ccc(/C=C/C2=NN(Cc3ccccc3Cl)C(=O)CC2)cc1,0.8,0,0.8,59*,5,-1
O=C(Nc1cccc(-c2csc(-c3ccccc3)n2)c1)c1cccs1,0.8,-7,0.9,36,-1,82*
Cc1ccc(OCCNC(=O)C2CCCCC2)cc1,1,-14,1,-9,1,4
CCOC(=O)C1CCCN(Cc2cn[nH]c2-c2ccc(F)cc2F)C1 (centres undefined),1,6,1,-15,4,0
COc1ccc(NS(=O)(=O)c2cc(NC(=O)c3ccco3)ccc2N2CCCCC2)cc1,0.9,2,0.9,28,13,29
O=C1/C(=C/c2ccccc2O)SC(=S)N1Cc1cccnc1,1,21,1.2,10,x,88*
Cc1ccc(-n2cccn2)c(CN2CCCC(C(=O)c3sccc3C)C2)c1 (centres undefined),1,21,1,12,x,87*
Cc1cccc(Cn2nc(-n3cccc3)c3c(C)cc(C)nc32)c1,0.9,10,0.9,62*,-12,8
CCN1C(=O)/C(=C/C=C2/Sc3ccc4ccccc4c3N2CCO)SC1=S,1,8,1.1,8,-12,65*
Cc1ccsc1C(=O)C1CCCN(Cc2cccn2-c2ccc(Cl)cn2)C1 (centres undefined),1.1,8,1.1,28,13,94*
SMILES,PMI activator,m-calpain inh,PMI act satM6P,WT yeast gro inh,Rad51 HR inh,Lmaj promast
Cc1[nH]ccc(=O)c1OC1OC(CO)C(O)C(O)C1O (centres undefined),1.1,-18,1.1,-9,-3,-1
CN1CC(=O)N(CCOc2ccccc2)C1=O,0.9,-26,1,17,x,-5
COc1cccc(OC)c1C(=O)NC(=S)Nc1cc(-c2nc3ccccc3[nH]2)ccc1Cl,1,-47,1.1,23,x,81*
Cc1ccc(S(=O)(=O)N(C)C)cc1NC(=O)CN1C(=O)NC2(CCCc3ccccc32)C1=O (centres undefined),1,1,1,-11,5,72*
O=C(Cn1nc(C(=O)O)c2ccccc2c1=O)NC12CC3CC(CC(C3)C1)C2,0.9,10,0.9,-6,-1,-4
CNc1nc(C)nc(-n2nc(C)cc2C)n1,0.9,-25,1,5,2,-6
CCN(CC)S(=O)(=O)c1ccc(N/N=C/c2cc(OC)c(OC)cc2OC)nc1,1.1,-5,1,1,-2,-1
O=C(/C=C/c1ccc(F)cc1)c1cc(Br)ccc1O,x,-2,x,x,18,x
COc1cc(NC(=O)Cn2nnc(-c3ccccc3N)n2)cc(OC)c1,0.9,-1,0.9,0,-4,55*
O=C(Nc1cccc2ccccc12)/C(Cl)=C/c1ccccc1,0.9,58*,0.9,30,10,-2
Brc1ccccc1OCCCCCN1CCOCC1,1.2,-4,1.2,19,-7,93*
CCOC(=O)c1cc(NC(=O)Nc2nccs2)c(C)nc1C,1.2,-13,1.3,-8,4,-4
C#CCn1cc(/C=N/NC(=O)COc2cccc3cccnc23)c2ccccc21,1.3,19,1.6,8,4,58*
CC/C(=N\NC(=S)Nc1cccc(C)c1)c1ccccc1,0.9,30,1,71*,9,3
Fc1c(F)c(F)c(/C=N/NC(=S)Nc2cccnc2)c(F)c1F,0.9,-20,0.9,2,27,0
COc1ccc2c(c1)S/C(=C\C(=O)c1ccncc1)N2C,1,20,1,48,5,97*
C=CCOC(=O)C(C#N)c1nc2ccccc2nc1N1CCN(Cc2ccc3c(c2)OCO3)CC1 (centres undefined),0.8,-51,1,18,-16,58*
O=c1cc(-c2c(F)c(F)c(F)c(F)c2F)oc2c(F)c(F)c(F)c(F)c12,0.9,-10,1,50,-3,58*
O=c1c(-c2cnn(-c3ccccc3)c2)coc2cc(O)ccc12,0.9,-280,1,14,-10,96*
O=C(COC(=O)/C=C/C(=O)N1CCN(c2ccccc2)CC1)NC(c1ccccc1)c1ccccc1,0.9,-23,0.9,-2,-2,2
COc1ccccc1C(=O)N(CCC1CCCN1C)c1nc2ccccc2s1 (centres undefined),1,-8,1,4,x,100*
O=C(O)CCCNC(=O)c1ccc(NC(=O)Cc2ccc(Cl)cc2)cc1,1.2,-19,1.2,0,3,-5
CCn1cc(C(=O)NCCCN2CCCC2)c(=O)c2cc(S(=O)(=O)N3CCc4ccccc4C3)ccc21,1,31,0.9,0,-8,46
O=C(Cn1cnc2ccccc2c1=O)NNC(=O)c1ccccc1,x,-10,x,x,x,x
COc1ccc2nc(C)cc(Nc3ccc(N4CCOCC4)cc3)c2c1,0.9,16,0.9,17,4,51*
